The subject of data set [1] is U2OS. Put plainly: Anticancer activity against human U2OS cells assessed as reduction in cell proliferation after 48 hrs by WST-1 assay. It counts as functional, cell-based. Summed up:
(§1)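 Cells were exposed to compound for 48 h and proliferation was measured from dose-response curves. NCM460 was tested at doses up to 20 µM. U-2 OS was also read in the 2.5-5.0 µM range. IC50 was calculated from the curves. Data are mean of quadruplicates ± SD from three independent trials.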

The target in data set [2] is T1, Tubulin (Sus scrofa) (UniProt P02554+P02550). Put plainly: Inhibition of porcine brain tubulin polymerization at 3 uM measured for 1 hr by spectrofluorometer analysis. The procedure, abridged:
(§2)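 This was an in vitro tubulin polymerization assay monitored kinetically for 1 h against a DMSO vehicle control. Polymerization was read fluorometrically from incorporation of a fluorescent reporter, in relative fluorescence units. Data are mean of duplicates ± SEM of three independent trials, compared with control.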

Data set [3] in a line: Induction of apoptosis in human NCM460 cells assessed as phosphatidylserine externalization 0.1 and 20 uM after 48 hrs by AnnexinV/propidium iodide staining based Tali-image based cytometry. Conditions: ncm460, 48 h. It counts as cell-based. The procedure, abridged: (§3)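 After 48 h treatment, phosphatidylserine externalization was detected with Annexin V–Alexa Fluor 488, and membrane-permeabilized (necrotic) cells were detected by propidium iodide uptake. Green and/or red populations were quantified by image-based cytometry. Signal above the control baseline was scored as apoptotic, necrotic, or both. Data are mean ± SD of three independent trials.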

Data set [4] can be described thus: Anticancer activity against human Saos2 cells assessed as reduction in cell proliferation after 48 hrs by WST-1 assay. It counts as functional, cell-based. The note with it: SAOS-2, 48 h. The procedure, abridged:
as §1

Another data set deals with Jurkat E6.1. As to the kind of experiment: Anticancer activity against human Jurkat E6-1 cells assessed as reduction in cell proliferation after 48 hrs by WST-1 assay. Conditions: Jurkat E6.1, 48 h. The format is functional, cell-based. Summed up: as §1
Data set [5] deals with MV4-11. Put plainly: Anticancer activity against human MV4-11 cells assessed as reduction in cell proliferation after 48 hrs by WST-1 assay. The note with it: MV4-11, 48 h. It counts as functional, cell-based. Summed up: as §1
In data set [6] the test system is U2OS. Put plainly: Anticancer activity against human U2OS cells assessed as reduction in cell proliferation at 10 uM after 48 hrs by WST-1 assay. The format is functional, cell-based. The procedure, abridged:
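This was a blind single-concentration screen of a 600-compound library against U-2 OS osteosarcoma cells. Each compound was tested at 10 µM for 48 h, and reduced proliferation was flagged for follow-up.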

Data set [7] can be described thus: Cytotoxicity against human NCM460 cells assessed as reduction in cell proliferation after 48 hrs by WST-1 assay. The note with it: NCM460, 48 h. It counts as cell-based. Summed up: as §1
The test system of the next data set is SAOS-2. As to the kind of experiment: Induction of apoptosis in human Saos2 cells assessed as phosphatidylserine externalization at 0.01 and 5 uM after 48 hrs by AnnexinV/propidium iodide staining based Tali-image based cytometry. The format is functional, cell-based. Summed up:
as §3

Data set [8] deals with MV4-11. As to the kind of experiment: Induction of apoptosis in human MV4-11 cells assessed as phosphatidylserine externalization at 0.0075 and 5 uM after 48 hrs by AnnexinV/propidium iodide staining based Tali-image based cytometry. The format is functional, cell-based. The procedure, abridged: as §3
The target in data set [9] is T1, Tubulin (Sus scrofa). Put plainly: Inhibition of porcine brain tubulin polymerization at 10 uM measured for 1 hr by spectrofluorometer analysis. Summed up: as §2
The subject of data set [10] is U2OS. Put plainly: Anticancer activity against human U2OS cells assessed as reduction in cell proliferation at 2.5 to 5 uM after 48 hrs by WST-1 assay. The format is functional. More on the design: scale not given: the % may be the effect or the level left. Summed up: as §1

This passage reports IC50, inhibition and Activity results from ChEMBL document CHEMBL3585301 (Bioorg Med Chem Lett, 2014).

The source made the active and inactive calls. The calls are words filed in the database; no cut-off is given here. A value given as a limit tells only on which side of the number the result lay.

T1 sequence (P02550 whole entry, looked up): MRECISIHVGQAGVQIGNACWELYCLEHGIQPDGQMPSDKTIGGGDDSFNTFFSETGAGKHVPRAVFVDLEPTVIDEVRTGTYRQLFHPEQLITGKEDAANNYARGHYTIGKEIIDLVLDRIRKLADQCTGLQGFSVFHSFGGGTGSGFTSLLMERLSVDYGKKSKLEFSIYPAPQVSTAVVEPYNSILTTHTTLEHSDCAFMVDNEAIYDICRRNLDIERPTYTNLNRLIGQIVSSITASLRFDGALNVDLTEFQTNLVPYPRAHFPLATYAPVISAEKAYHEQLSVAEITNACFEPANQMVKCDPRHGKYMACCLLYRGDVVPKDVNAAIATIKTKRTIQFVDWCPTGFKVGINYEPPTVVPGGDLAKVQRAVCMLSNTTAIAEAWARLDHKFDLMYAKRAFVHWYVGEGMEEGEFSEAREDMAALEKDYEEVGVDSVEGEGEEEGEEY
T1 sequence (P02554 whole entry, looked up): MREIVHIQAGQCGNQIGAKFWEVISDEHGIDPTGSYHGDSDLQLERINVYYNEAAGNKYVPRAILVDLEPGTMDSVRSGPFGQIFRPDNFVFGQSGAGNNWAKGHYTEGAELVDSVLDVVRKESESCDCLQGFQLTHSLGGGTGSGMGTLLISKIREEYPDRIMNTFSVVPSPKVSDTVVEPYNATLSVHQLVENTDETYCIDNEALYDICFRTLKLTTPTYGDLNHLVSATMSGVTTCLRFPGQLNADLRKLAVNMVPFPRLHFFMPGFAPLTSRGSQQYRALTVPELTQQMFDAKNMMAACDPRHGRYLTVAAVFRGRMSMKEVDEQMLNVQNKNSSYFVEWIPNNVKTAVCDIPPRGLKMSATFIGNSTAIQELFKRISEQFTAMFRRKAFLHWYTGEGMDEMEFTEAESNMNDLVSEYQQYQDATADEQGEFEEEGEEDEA

Regarding `COc1cc(-c2ccc(OC)c(OC)c2OC)ccc1O`, the IC50 with U2OS [1] was above 20000 nM; in [4], 1770 nM; with Jurkat E6.1, 486 nM; in the data set with MV4-11 [5], 1250 nM; in [7], above 20000 nM. The inhibition result at Tubulin (Sus scrofa) [2], in the data set on U2OS [6] and at Tubulin (Sus scrofa) [9] was “Active” in each case. The Activity entry in data set [3] is “Non-toxic”; with U2OS [10] it was 60%. The result in the data set on SAOS-2 and in the data set with MV4-11 [8] was Active.
Take `COc1ccc(-c2ccc(OC)c(OC)c2OC)cc1O`: the half-inhibitory concentration (IC50) in the data set on U2OS [1] was above 20000 nM; in [4], 5430 nM; with Jurkat E6.1, 965 nM; with MV4-11 [5] it was 2760 nM; in [7], above 20000 nM. The inhibition result on Tubulin (Sus scrofa) [2] was “inactive”. The Activity result is given as “Non-toxic” in [3] and 60% in the data set on U2OS [10]. For the same molecule, the inhibition result with U2OS [6] and on Tubulin (Sus scrofa) [9] was “Active” in each case. Further, the result with SAOS-2 and in the data set with MV4-11 [8] was Active.
Turning to `COc1ccc(/C=C\c2cc(OC)c(OC)c(OC)c2)cc1O` [COMBRETASTATIN A4], the IC50 was 14.1 nM in the data set with U2OS [1]; 11.4 nM in data set [4]; 6.08 nM with Jurkat E6.1; 6.27 nM in the data set with MV4-11 [5]; above 20000 nM in data set [7]. For the same molecule, on Tubulin (Sus scrofa) [2], the inhibition entry is “Active”. The Activity entry is listed as “Non-toxic” in [3] and 30% in the data set on U2OS [10]. For the same molecule, the outcome in the data set with SAOS-2 and with MV4-11 [8] was Active.
